From PMC12315948 (The FASEB Journal, 2021)

Experiments:
HeLa cells [1] = format: cell-based; conditions: 24 h treatment, 2 h 2.5 µg/mL pyolysin, MTT
How it was run: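 HeLa cells grown in DMEM with 10% FBS were seeded at 50,000 cells/mL. At 90% confluence they were treated in serum-free medium with vehicle, 100 µM test compound or 10 µM zaragozic acid, for 24 h or for indicated times. Cells were then challenged for 2 h with control medium or 2.5 µg/mL pyolysin. MTT (1 mg/mL, 2 h) was read at OD570 after DMSO lysis. Values are percentage of control; 4 independent experiments.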

squalene synthase = squalene synthase cell free assay; cited from earlier work
HeLa cells [2] = assay: Cytotoxicity per se in HeLa cells, MTT assay, control challenge; format: cell-based
How it was run: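 HeLa cells were seeded at 50,000 cells/mL in DMEM with 10% FBS. At 90% confluence they received serum-free medium with vehicle, 100 µM test compound or zaragozic acid for 24 h. They were then given a 2 h control-medium challenge without toxin. Viability was measured by MTT (1 mg/mL, 2 h; DMSO lysis; OD570) as percentage of control. Each point is one independent passage (n = 12).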

A549 cells = assay: Cytoprotection of A549 cells against streptolysin O; format: cell-based, human; conditions: 24 h: 100 µM MPEX098 or 10 µM zaragozic acid; 2 h challenge
How it was run: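 A549 cells were grown in RPMI1640 with 5% FBS, 1% antibiotic-antimycotic and 1% glutamine, then seeded at 50,000 cells/mL. At 90% confluence they were given serum-free medium with vehicle or treatment for 24 h, then challenged 2 h with graded streptolysin O. Viability was read by MTT (1 mg/mL, 2 h, DMSO lysis, OD570). LDH in supernatants was read by the INT/PMS lactate assay at OD450, initially and after 30 min at 37°C, against NADH standards.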

Compound | cytoprotection against pyolysin by isoprenoid treatment (HeLa cells [1]) | IC50 (squalene synthase) [nM] | cytotoxic concentration per se (HeLa cells [2]) [µM] | cell toxicity per se (HeLa cells [2]; MTT assay, control challenge, 100 µM MPEX098 or 10 µM zaragozic acid, 24 h, n = 12) [%] | protection of A549 cells against streptolysin O (A549 cells)
CC(C)=CCC/C(C)=C/CC/C(C)=C/CO[P@@](=O)(O)OP(=O)(O)O (stereo in doubt) [farnesyl diphosphate] | but not farnesyl diphosphate (P = .12) increased cytoprotection |  |  |  | 
C=C(CC[C@]12O[C@H](C(=O)O)[C@@](O)(C(=O)O)[C@](C(=O)O)(O1)[C@H](OC(=O)/C=C/[C@@H](C)C[C@@H](C)CC)[C@H]2O)[C@@H](OC(C)=O)[C@H](C)Cc1ccccc1 [Zaragozic acid, zaragozic acid] |  | […] | […] | 13 ± 3 | protected A549 cells against a range of concentrations of streptolysin O
CC(C)=CCC/C(C)=C/CC/C(C)=C/CC/C(C)=C/COP(=O)(O)OP(=O)(O)O [geranylgeranyl diphosphate] | increased cytoprotection against pyolysin |  |  |  | 
